{"source": "ChEMBL document CHEMBL3808372", "about": "“Identification of quinones as novel PIM1 kinase inhibitors” (Bioorg Med Chem Lett, 2016)", "key": {"[1]": {"test_system": "Tyrosine-protein kinase ABL1 (Homo sapiens), P00519 [T315I]", "experiment": "Inhibition of human ABL1 kinase T315I mutant phosphorylation (229 to 512 amino acid residues) assessed as enzyme activity at 10 uM by KINOMEScan assay", "parameters": "scale not given: the % may be the effect or the level left", "how_it_was_run": "(§1)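 Competition binding screen on a 100-kinase KINOMEscan panel, compound tested at a single 10 μM concentration. Primary binding read-out expressed as % Ctrl = (test compound signal − positive control signal)/(negative control signal − positive control signal) × 100, with lower values meaning stronger binding.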"}, "[2]": {"molecular_target": "Tyrosine-protein kinase ABL1 (Homo sapiens) (UniProt P00519)", "experiment": "Inhibition of human ABL1 kinase phosphorylation (229 to 512 amino acid residues) assessed as enzyme activity at 10 uM by KINOMEScan assay", "parameters": "scale not given: the % may be the effect or the level left", "how_it_was_run": "as §1"}, "[3]": {"molecular_target": "RAC-alpha serine/threonine-protein kinase (Homo sapiens) (UniProt P31749)", "sequence (P31749 whole entry)": "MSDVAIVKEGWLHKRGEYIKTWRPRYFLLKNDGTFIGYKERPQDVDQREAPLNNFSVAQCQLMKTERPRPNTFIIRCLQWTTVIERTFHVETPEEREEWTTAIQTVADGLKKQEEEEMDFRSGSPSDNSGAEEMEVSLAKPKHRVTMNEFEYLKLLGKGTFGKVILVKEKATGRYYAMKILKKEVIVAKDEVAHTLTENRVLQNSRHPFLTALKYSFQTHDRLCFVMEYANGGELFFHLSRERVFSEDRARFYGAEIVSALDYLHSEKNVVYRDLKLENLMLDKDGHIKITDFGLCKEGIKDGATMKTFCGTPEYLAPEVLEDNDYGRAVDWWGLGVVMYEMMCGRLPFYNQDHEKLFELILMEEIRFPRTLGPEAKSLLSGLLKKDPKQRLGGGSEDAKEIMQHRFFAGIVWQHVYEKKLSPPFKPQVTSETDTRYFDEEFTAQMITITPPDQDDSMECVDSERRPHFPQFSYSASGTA", "experiment": "Inhibition of human Akt1 expressed in bacterial system assessed as enzyme activity at 10 uM by KINOMEScan assay", "parameters": "scale not given: the % may be the effect or the level left", "how_it_was_run": "(§2)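 Commercial KINOMEscan binding panel of 100 kinases, test compound at 10 μM. Results are primary-screen binding interactions expressed as % Ctrl = (test compound signal − positive control signal)/(negative control signal − positive control signal) × 100. Lower % Ctrl means stronger binding.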"}, "[4]": {"molecular_target": "Serine/threonine-protein kinase B-raf (Homo sapiens) (UniProt P15056)", "experiment": "Inhibition of human BRAF (429 to 741 amino acid residues) assessed as enzyme activity at 10 uM by KINOMEScan assay", "parameters": "scale not given: the % may be the effect or the level left", "how_it_was_run": "as §1"}, "[5]": {"molecular_target": "Tyrosine-protein kinase BTK (Homo sapiens) (UniProt Q06187)", "experiment": "Inhibition of full length human BTK assessed as enzyme activity at 10 uM by KINOMEScan assay", "parameters": "scale not given: the % may be the effect or the level left", "how_it_was_run": "as §2"}, "[6]": {"molecular_target": "Serine/threonine-protein kinase Chk1 (Homo sapiens) (UniProt O14757)", "experiment": "Inhibition of human CHEK1 (1 to 289 amino acid residues) assessed as enzyme activity at 10 uM by KINOMEScan assay expressed in bacterial system assessed as enzyme activity at 10 uM by KINOMEScan assay", "parameters": "scale not given: the % may be the effect or the level left", "how_it_was_run": "as §1"}, "[7]": {"molecular_target": "Receptor tyrosine-protein kinase erbB-4 (Homo sapiens) (UniProt Q15303)", "experiment": "Inhibition of human ERBB4 (690 to 994 amino acid residues) assessed as enzyme activity at 10 uM by KINOMEScan assay expressed in bacterial system assessed as enzyme activity at 10 uM by KINOMEScan assay", "parameters": "scale not given: the % may be the effect or the level left", "how_it_was_run": "as §1"}, "[8]": {"molecular_target": "Fibroblast growth factor receptor 3 (Homo sapiens) (UniProt P22607)", "experiment": "Inhibition of human FGFR3 (442 to 771 amino acid residues) assessed as enzyme activity at 10 uM by KINOMEScan assay expressed in bacterial system assessed as enzyme activity at 10 uM by KINOMEScan assay", "parameters": "scale not given: the % may be the effect or the level left", "how_it_was_run": "as §1"}, "[9]": {"molecular_target": "Receptor-type tyrosine-protein kinase FLT3 (Homo sapiens) (UniProt P36888)", "sequence (P36888 whole entry, the tested form may be a part)": "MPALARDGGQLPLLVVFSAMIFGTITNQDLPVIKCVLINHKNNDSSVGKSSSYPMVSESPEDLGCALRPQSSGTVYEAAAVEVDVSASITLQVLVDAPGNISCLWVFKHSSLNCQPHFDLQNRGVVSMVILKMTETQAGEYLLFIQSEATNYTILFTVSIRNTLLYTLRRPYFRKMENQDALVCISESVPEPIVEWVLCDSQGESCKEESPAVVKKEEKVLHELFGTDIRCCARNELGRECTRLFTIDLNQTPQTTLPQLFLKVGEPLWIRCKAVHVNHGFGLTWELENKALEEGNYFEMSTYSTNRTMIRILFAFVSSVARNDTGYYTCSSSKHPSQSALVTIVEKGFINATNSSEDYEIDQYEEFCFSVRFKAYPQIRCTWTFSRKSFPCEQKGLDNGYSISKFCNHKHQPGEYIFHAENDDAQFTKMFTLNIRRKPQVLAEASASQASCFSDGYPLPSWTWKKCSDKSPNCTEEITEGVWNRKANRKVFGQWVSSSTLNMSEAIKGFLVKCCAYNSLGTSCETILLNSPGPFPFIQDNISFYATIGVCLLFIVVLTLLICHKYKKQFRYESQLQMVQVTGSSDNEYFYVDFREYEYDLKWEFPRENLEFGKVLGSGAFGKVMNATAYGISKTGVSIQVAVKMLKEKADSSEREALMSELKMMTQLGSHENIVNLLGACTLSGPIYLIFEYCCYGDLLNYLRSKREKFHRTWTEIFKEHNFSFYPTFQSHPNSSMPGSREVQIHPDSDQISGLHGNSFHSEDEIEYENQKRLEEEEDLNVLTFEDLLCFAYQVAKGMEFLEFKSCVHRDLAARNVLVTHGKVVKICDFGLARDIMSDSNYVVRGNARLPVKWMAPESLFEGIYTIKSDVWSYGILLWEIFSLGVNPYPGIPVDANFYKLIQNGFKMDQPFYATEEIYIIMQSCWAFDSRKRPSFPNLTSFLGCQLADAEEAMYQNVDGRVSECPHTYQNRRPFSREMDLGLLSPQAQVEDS", "experiment": "Inhibition of human FLT3 (646 to 1225 amino acid residues) assessed as enzyme activity at 10 uM by KINOMEScan assay expressed in bacterial system assessed as enzyme activity at 10 uM by KINOMEScan assay", "parameters": "scale not given: the % may be the effect or the level left", "how_it_was_run": "as §1"}, "[10]": {"molecular_target": "Insulin-like growth factor 1 receptor (Homo sapiens) (UniProt P08069)", "experiment": "Inhibition of human IGF1R (972 to 1294 amino acid residues) assessed as enzyme activity at 10 uM by KINOMEScan assay expressed in bacterial system assessed as enzyme activity at 10 uM by KINOMEScan assay", "parameters": "scale not given: the % may be the effect or the level left", "how_it_was_run": "as §2"}, "[11]": {"molecular_target": "Tyrosine-protein kinase JAK2 (Homo sapiens) (UniProt O60674)", "experiment": "Inhibition of human JAK2 JH1 catalytic domain (829 to 1132 amino acid residues) assessed as enzyme activity at 10 uM by KINOMEScan assay", "parameters": "scale not given: the % may be the effect or the level left", "how_it_was_run": "as §1"}, "[12]": {"molecular_target": "Mitogen-activated protein kinase 10 (Homo sapiens) (UniProt P53779)", "experiment": "Inhibition of human JNK3 (28 to 422 amino acid residues) assessed as enzyme activity at 10 uM by KINOMEScan assay", "parameters": "scale not given: the % may be the effect or the level left", "how_it_was_run": "as §1"}, "[13]": {"molecular_target": "Mitogen-activated protein kinase kinase kinase 4 (Homo sapiens) (UniProt Q9Y6R4)", "experiment": "Inhibition of human MAP3K4 (1319 to 1608 amino acid residues) expressed in bacterial system assessed as enzyme activity at 10 uM by KINOMEScan assay", "parameters": "scale not given: the % may be the effect or the level left", "how_it_was_run": "as §2"}, "[14]": {"molecular_target": "MAP kinase-activated protein kinase 2 (Homo sapiens) (UniProt P49137)", "sequence (P49137 whole entry, looked up, the tested form may be a part)": "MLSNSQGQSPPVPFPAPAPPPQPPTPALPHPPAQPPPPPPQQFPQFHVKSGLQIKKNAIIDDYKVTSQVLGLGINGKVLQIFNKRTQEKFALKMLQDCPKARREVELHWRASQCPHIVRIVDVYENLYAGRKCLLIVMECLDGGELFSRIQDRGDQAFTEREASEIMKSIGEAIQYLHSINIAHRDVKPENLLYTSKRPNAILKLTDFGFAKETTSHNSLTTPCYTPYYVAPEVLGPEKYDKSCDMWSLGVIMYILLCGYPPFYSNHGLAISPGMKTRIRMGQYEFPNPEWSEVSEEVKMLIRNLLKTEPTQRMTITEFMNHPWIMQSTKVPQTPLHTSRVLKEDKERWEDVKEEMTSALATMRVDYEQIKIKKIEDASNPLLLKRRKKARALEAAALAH", "experiment": "Inhibition of human MAPKAPK2 (48 to 345 amino acid residues) expressed in bacterial system assessed as enzyme activity at 10 uM by KINOMEScan assay", "parameters": "scale not given: the % may be the effect or the level left", "how_it_was_run": "as §1"}, "[15]": {"molecular_target": "Dual specificity mitogen-activated protein kinase kinase 2 (Homo sapiens) (UniProt P36507)", "sequence (P36507 whole entry)": "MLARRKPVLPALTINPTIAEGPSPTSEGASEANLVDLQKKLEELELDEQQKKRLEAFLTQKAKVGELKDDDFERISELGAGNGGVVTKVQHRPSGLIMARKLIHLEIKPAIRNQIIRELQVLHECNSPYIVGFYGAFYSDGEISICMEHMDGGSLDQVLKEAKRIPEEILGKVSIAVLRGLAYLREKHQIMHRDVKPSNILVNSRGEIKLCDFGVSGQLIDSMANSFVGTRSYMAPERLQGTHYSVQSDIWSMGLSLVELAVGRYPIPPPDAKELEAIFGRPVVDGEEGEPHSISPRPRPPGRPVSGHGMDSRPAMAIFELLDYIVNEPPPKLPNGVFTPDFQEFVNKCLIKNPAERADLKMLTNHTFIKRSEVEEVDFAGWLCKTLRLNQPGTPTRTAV", "experiment": "Inhibition of full length human MEK2 assessed as enzyme activity at 10 uM by KINOMEScan assay", "parameters": "scale not given: the % may be the effect or the level left", "how_it_was_run": "as §1"}, "[16]": {"molecular_target": "MAP kinase-interacting serine/threonine-protein kinase 1 (Homo sapiens) (UniProt Q9BUB5)", "sequence (Q9BUB5 whole entry, looked up)": "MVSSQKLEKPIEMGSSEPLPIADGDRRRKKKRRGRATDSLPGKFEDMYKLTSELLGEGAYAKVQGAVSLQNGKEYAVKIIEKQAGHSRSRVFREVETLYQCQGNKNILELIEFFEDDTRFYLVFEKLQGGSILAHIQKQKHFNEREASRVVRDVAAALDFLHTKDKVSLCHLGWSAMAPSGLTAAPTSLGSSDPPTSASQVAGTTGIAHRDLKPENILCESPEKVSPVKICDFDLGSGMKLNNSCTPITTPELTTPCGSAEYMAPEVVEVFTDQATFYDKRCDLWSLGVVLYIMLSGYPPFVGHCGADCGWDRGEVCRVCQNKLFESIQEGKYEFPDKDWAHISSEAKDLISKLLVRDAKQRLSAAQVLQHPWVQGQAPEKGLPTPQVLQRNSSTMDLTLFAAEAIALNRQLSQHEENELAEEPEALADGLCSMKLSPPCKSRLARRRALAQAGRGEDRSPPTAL", "experiment": "Inhibition of full length human MKNK1 assessed as enzyme activity at 10 uM by KINOMEScan assay", "parameters": "scale not given: the % may be the effect or the level left", "how_it_was_run": "as §1"}, "[17]": {"molecular_target": "Mitogen-activated protein kinase kinase kinase 9 (Homo sapiens) (UniProt P80192)", "experiment": "Inhibition of human MLK1 (88 to 426 amino acid residues) expressed in bacterial system assessed as enzyme activity at 10 uM by KINOMEScan assay", "parameters": "scale not given: the % may be the effect or the level left", "how_it_was_run": "as §1"}, "[18]": {"molecular_target": "Mitogen-activated protein kinase 14 (Homo sapiens) (UniProt Q16539)", "experiment": "Inhibition of full length human p38-alpha expressed in bacterial system assessed as enzyme activity at 10 uM by KINOMEScan assay", "parameters": "scale not given: the % may be the effect or the level left", "how_it_was_run": "as §2"}, "[19]": {"molecular_target": "Protein kinase C epsilon type (Homo sapiens) (UniProt Q02156)", "sequence (Q02156 whole entry, the tested form may be a part)": "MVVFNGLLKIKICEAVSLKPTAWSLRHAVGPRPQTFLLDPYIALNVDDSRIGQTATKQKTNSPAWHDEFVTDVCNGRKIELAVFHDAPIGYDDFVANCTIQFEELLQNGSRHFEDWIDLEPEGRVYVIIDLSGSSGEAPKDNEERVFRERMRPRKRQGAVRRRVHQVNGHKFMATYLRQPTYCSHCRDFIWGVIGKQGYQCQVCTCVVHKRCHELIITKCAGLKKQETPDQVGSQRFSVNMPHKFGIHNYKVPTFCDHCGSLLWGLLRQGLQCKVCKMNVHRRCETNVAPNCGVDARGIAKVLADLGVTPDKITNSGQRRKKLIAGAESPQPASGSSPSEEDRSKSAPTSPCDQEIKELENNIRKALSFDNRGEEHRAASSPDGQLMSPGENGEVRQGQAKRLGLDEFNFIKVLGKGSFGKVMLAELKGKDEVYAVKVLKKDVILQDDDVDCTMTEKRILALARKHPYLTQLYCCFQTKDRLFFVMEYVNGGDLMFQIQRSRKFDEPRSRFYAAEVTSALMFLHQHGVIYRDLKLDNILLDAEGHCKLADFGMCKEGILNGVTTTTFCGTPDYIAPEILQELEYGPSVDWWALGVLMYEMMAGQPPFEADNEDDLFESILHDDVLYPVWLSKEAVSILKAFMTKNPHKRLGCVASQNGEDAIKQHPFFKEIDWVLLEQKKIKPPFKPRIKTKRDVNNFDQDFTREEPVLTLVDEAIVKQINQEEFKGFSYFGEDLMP", "experiment": "Inhibition of human PRKCE (378 to 737 amino acid residues) assessed as enzyme activity at 10 uM by KINOMEScan assay", "parameters": "scale not given: the % may be the effect or the level left", "how_it_was_run": "(§3)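 Single-concentration competition binding screen (KINOMEscan) across a 100-kinase panel at 10 μM. Primary binding read-out is reported as % of control: (test signal − positive-control signal)/(negative-control signal − positive-control signal) × 100. Lower values indicate stronger binding.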"}, "[20]": {"molecular_target": "Proto-oncogene tyrosine-protein kinase receptor Ret (Homo sapiens) (UniProt P07949)", "experiment": "Inhibition of human RET (713 to 1014 amino acid residues) expressed in bacterial system assessed as enzyme activity at 10 uM by KINOMEScan assay", "parameters": "scale not given: the % may be the effect or the level left", "how_it_was_run": "as §2"}, "[21]": {"molecular_target": "NUAK family SNF1-like kinase 2 (Homo sapiens) (UniProt Q9H093)", "sequence (Q9H093 whole entry, the tested form may be a part)": "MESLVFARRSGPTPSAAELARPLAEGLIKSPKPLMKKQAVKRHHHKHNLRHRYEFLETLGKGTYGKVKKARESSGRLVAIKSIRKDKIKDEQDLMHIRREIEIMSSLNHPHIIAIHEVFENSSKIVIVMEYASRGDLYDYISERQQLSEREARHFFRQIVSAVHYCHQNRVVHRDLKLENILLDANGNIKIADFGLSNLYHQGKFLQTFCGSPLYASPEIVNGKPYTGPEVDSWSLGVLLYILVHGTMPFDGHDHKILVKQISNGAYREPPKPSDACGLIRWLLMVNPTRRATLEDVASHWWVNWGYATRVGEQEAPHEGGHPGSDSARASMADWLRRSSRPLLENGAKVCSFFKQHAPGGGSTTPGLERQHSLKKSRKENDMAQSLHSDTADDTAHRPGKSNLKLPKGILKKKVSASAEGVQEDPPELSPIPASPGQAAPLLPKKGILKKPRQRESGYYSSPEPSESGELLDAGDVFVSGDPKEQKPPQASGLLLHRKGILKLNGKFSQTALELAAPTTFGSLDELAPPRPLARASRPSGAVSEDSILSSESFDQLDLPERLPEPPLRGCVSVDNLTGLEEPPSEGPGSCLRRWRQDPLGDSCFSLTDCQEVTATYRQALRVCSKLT", "experiment": "Inhibition of human SNARK (22 to 333 amino acid residues) assessed as enzyme activity at 10 uM by KINOMEScan assay", "parameters": "scale not given: the % may be the effect or the level left", "how_it_was_run": "as §3"}, "[22]": {"molecular_target": "Angiopoietin-1 receptor (Homo sapiens) (UniProt Q02763)", "experiment": "Inhibition of human TIE2 (804 to 1112 amino acid residues) expressed in bacterial system assessed as enzyme activity at 10 uM by KINOMEScan assay", "parameters": "scale not given: the % may be the effect or the level left", "how_it_was_run": "as §3"}, "[23]": {"molecular_target": "Testis-specific serine/threonine-protein kinase 1 (Homo sapiens) (UniProt Q9BXA7)", "sequence (Q9BXA7 whole entry)": "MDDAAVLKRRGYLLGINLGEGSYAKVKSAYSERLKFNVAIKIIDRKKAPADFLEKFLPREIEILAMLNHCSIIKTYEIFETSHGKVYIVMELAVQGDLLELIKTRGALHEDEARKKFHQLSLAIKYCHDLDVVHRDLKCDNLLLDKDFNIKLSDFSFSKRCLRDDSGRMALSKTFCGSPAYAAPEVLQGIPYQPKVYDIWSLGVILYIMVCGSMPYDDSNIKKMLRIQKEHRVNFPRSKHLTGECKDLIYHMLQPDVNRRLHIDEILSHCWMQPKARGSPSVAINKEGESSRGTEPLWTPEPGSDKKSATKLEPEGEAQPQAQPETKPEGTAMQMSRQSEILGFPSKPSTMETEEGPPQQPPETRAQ", "experiment": "Inhibition of full length human TSSK1B expressed in bacterial system assessed as enzyme activity at 10 uM by KINOMEScan assay", "parameters": "scale not given: the % may be the effect or the level left", "how_it_was_run": "as §1"}, "[24]": {"molecular_target": "Non-receptor tyrosine-protein kinase TYK2 (Homo sapiens) (UniProt P29597)", "experiment": "Inhibition of human TYK2 JH1 catalytic domain (877 to 1187 amino acid residues) assessed as enzyme activity at 10 uM by KINOMEScan assay", "parameters": "scale not given: the % may be the effect or the level left", "how_it_was_run": "as §3"}, "[25]": {"molecular_target": "Serine/threonine-protein kinase pim-3 (Homo sapiens) (UniProt Q86V86)", "experiment": "Inhibition of PIM3 (unknown origin)"}}, "data": [{"smiles": "O=C1C2=C(C(=O)c3c(O)ccc(O)c31)[C@@H](O)[C@@H](O)[C@@H](O)C2", "values": [{"measurement": "Activity", "setting": "[1]", "result": 95, "unit": "%"}, {"measurement": "Activity", "setting": "[2]", "result": 88, "unit": "%"}, {"measurement": "Activity", "setting": "[3]", "result": 100, "unit": "%"}, {"measurement": "Activity", "setting": "[4]", "result": 87, "unit": "%"}, {"measurement": "Activity", "setting": "[5]", "result": 100, "unit": "%"}, {"measurement": "Activity", "setting": "[6]", "result": 79, "unit": "%"}, {"measurement": "Activity", "setting": "[7]", "result": 95, "unit": "%"}, {"measurement": "Activity", "setting": "[8]", "result": 93, "unit": "%"}, {"measurement": "Activity", "setting": "[9]", "result": 84, "unit": "%"}, {"measurement": "Activity", "setting": "[10]", "result": 100, "unit": "%"}, {"measurement": "Activity", "setting": "[11]", "result": 94, "unit": "%"}, {"measurement": "Activity", "setting": "[12]", "result": 76, "unit": "%"}, {"measurement": "Activity", "setting": "[13]", "result": 100, "unit": "%"}, {"measurement": "Activity", "setting": "[14]", "result": 93, "unit": "%"}, {"measurement": "Activity", "setting": "[15]", "result": 96, "unit": "%"}, {"measurement": "Activity", "setting": "[16]", "result": 45, "unit": "%"}, {"measurement": "Activity", "setting": "[17]", "result": 99, "unit": "%"}, {"measurement": "Activity", "setting": "[18]", "result": 100, "unit": "%"}, {"measurement": "Activity", "setting": "[19]", "result": 92, "unit": "%"}, {"measurement": "Activity", "setting": "[20]", "result": 100, "unit": "%"}, {"measurement": "Activity", "setting": "[21]", "result": 90, "unit": "%"}, {"measurement": "Activity", "setting": "[22]", "result": 89, "unit": "%"}, {"measurement": "Activity", "setting": "[23]", "result": 89, "unit": "%"}, {"measurement": "Activity", "setting": "[24]", "result": 57, "unit": "%"}, {"measurement": "% of MOE kinase hits", "setting": "[25]", "result": 29, "unit": "%"}]}]}
